Results as given in ChEMBL document CHEMBL2046352, “Discovery of novel 5-(ethyl or hydroxymethyl) analogs of 2'-'up' fluoro (or hydroxyl) pyrimidine nucleosides as a new class of Mycobacterium tuberculosis, Mycobacterium bovis and Mycobacterium avium inhibitors” (Bioorg Med Chem, 2012).

Legend:
[1] = system: Mycobacterium tuberculosis; test: Antimycobacterial activity against Mycobacterium bovis BCG assessed as inhibition of microbial growth at 100 ug/ml incubated for 6 days by MABA method; format: functional; conditions: variant bovis BCG, 144 h, read-out: GI
Summary of the method: (§1)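 Microplate alamar blue assay in 7H9GC medium. Compounds dissolved in DMSO at 10 mg/mL (stock), diluted to 100, 50, 25, 10, 5, 1 and 0.5 ug/mL, each in triplicate. Frozen inoculum added at final 2.5 x 10^5 CFU/mL. Bacteria-alone and medium-alone control wells. Read by colour change and fluorescence. % inhibition = (test − M bkg)/(B − M bkg) x 100, mean of two experiments. MIC50 = lowest concentration giving ≥50% inhibition.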

[2] = system: Mycobacterium tuberculosis; test: Antimycobacterial activity against Mycobacterium bovis BCG assessed as inhibition of microbial growth at 50 ug/ml incubated for 6 days by MABA method; format: functional; conditions: variant bovis BCG, 144 h, read-out: GI; summary of the method: as §1
[3] = system: Mycobacterium tuberculosis; test: Antimycobacterial activity against Mycobacterium bovis BCG assessed as inhibition of microbial growth at 0.5 to 100 ug/ml incubated for 6 days by MABA method; format: functional, variant bovis BCG; summary of the method: as §1
[4] = system: Mycobacterium tuberculosis; test: Antimycobacterial activity against Mycobacterium bovis BCG assessed as inhibition of microbial growth incubated for 6 days by MABA method; format: functional; conditions: variant bovis BCG, 144 h; summary of the method: as §1
[5] = system: Mycobacterium tuberculosis; test: Antimycobacterial activity against Mycobacterium bovis BCG assessed as inhibition of microbial growth at 0.5 ug/ml incubated for 6 days by MABA method; format: functional; conditions: variant bovis BCG, 144 h, read-out: GI; summary of the method: as §1
[6] = system: Mycobacterium tuberculosis; test: Antimycobacterial activity against Mycobacterium bovis BCG assessed as inhibition of microbial growth at 5 ug/ml incubated for 6 days by MABA method; format: functional; conditions: variant bovis BCG, 144 h, read-out: GI; summary of the method: as §1
[7] = system: Mycobacterium tuberculosis; test: Antimycobacterial activity against Mycobacterium bovis BCG assessed as inhibition of microbial growth at 10 ug/ml incubated for 6 days by MABA method; format: functional; conditions: variant bovis BCG, 144 h, read-out: GI; summary of the method: as §1
[8] = system: Mycobacterium tuberculosis; test: Antimycobacterial activity against Mycobacterium bovis BCG assessed as inhibition of microbial growth at 1 ug/ml incubated for 6 days by MABA method; format: functional; conditions: variant bovis BCG, 144 h, read-out: GI; summary of the method: as §1

Compound	inhibition of growth at 100 µg/mL [1]	inhibition of growth at 50 µg/mL [2]	also measured
CCc1cn([C@@H]2O[C@H](COC(C)=O)[C@@H](OC(C)=O)[C@@H]2F)c(=O)[nH]c1=O	75%	55%	–
CCc1cn([C@@H]2O[C@H](CO)[C@@H](O)[C@@H]2F)c(=O)nc1N	50%	–	–
O=c1[nH]c(=O)n([C@@H]2O[C@H](CO)[C@@H](O)[C@@H]2O)cc1CO	–	–	growth inhibition (GI) [3]: 0%
CCc1cn([C@@H]2O[C@H](CO)[C@@H](O)[C@@H]2F)c(=O)[nH]c1=S	65%	55%	–
CCc1cn([C@H]2O[C@@H](CO)[C@H](O)[C@H]2F)c(=O)[nH]c1=O (single isomer, unassigned)	–	–	growth inhibition (GI) [3]: 0%
O=c1[nH]c(=S)c(CO)cn1[C@@H]1O[C@H](CO)[C@@H](O)[C@@H]1O	100%	100%	MIC50 [4]: 0.5 µg/mL; inhibition of growth at 0.5 µg/mL [5]: 50%; inhibition of growth at 5 µg/mL [6]: 75%; inhibition of growth at 10 µg/mL [7]: 90%
CCc1cn([C@@H]2O[C@H](CO)[C@@H](Br)[C@@H]2F)c(=O)[nH]c1=O	80%	70%	MIC50 [4]: 5 µg/mL; inhibition of growth at 5 µg/mL [6]: 50%; inhibition of growth at 10 µg/mL [7]: 60%
Cc1cn([C@@H]2O[C@H](CO)[C@@H](Br)[C@@H]2O)c(=O)[nH]c1=O	–	–	inhibition of growth at 1 µg/mL [8]: 40%
CCc1cn([C@@H]2O[C@H](CO)C[C@@H]2F)c(=O)[nH]c1=O	25%	–	–
CCc1cn2c(nc1=O)O[C@@H]1[C@H](F)[C@H]2O[C@@H]1CO	25%	25%	–
CCc1cn([C@@H]2O[C@H](CO)[C@@H](N=[N+]=[N-])[C@@H]2F)c(=O)[nH]c1=O	–	–	growth inhibition (GI) [3]: 0%
CO[C@H]1/C=C/O[C@@]2(C)Oc3c(C)c(O)c4c(O)c(c(/C=N/N5CCN(C)CC5)c(O)c4c3C2=O)NC(=O)/C(C)=C\C=C\[C@H](C)[C@H](O)[C@@H](C)[C@@H](O)[C@@H](C)[C@H](OC(C)=O)[C@@H]1C [RIFAMPIN]	–	–	inhibition of growth at 0.5 µg/mL [5]: 100%
COCc1cn([C@@H]2O[C@H](CO)[C@@H](O)[C@@H]2O)c(=O)nc1N	80%	60%	inhibition of growth at 10 µg/mL [7]: 50%
